Source: ChEMBL document CHEMBL1130413, “Novel 3'-C/N-substituted 2',3'-beta-D-dideoxynucleosides as potential chemotherapeutic agents. 1. Thymidine derivatives: synthesis, structure, and broad spectrum antiviral properties” (J Med Chem, 1997)
Converted amounts (≈) assume the structure as drawn.

Assays:
FM3A [1] = experiment: EC50 is the cytotoxic concentration of compound required to reduce FM3A/TK- (Thymidine kinase deficient murine mammary carcinoma cells) cell viability by 50%.; type: functional, cell-based; conditions: Mus musculus
Method in brief: (§1)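 Murine L1210 or FM3A-derived cells seeded at 5 × 10^5 cells/mL with varying compound concentrations. Incubated 2 days at 37 °C in humidified CO2. Viable cells counted with a Coulter counter. Value is the concentration reducing viable cell number by 50%.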

E6SM [2] = experiment: 50% Minimum inhibitory concentration which is required to reduce cytopathogenicity induced by (G) strain of HSV-2 virus on human E6SM cells.; type: functional
Method in brief: (§2)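 Confluent cell monolayers infected with 100 CCID50 virus and left 1 h for adsorption. Residual virus then removed and compound added at serial dilutions (400, 200, 100 ... µg/mL). Value is the concentration giving 50% reduction of CPE.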

[3] = Minimum cytotoxic concentration which causes microscopically detectable alteration of normal cell morphology after 2 days of incubation.; type: functional; conditions: 48 h
Method in brief: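 Uninfected E6SM cells exposed to compound for 2 days. Minimum concentration giving a microscopically detectable change in normal cell morphology recorded.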

CEM-TK(-) [4] = experiment: Cytotoxic concentration which is required to reduce CEM/TK- cell viability by 50%.; type: functional; conditions: Homo sapiens
E6SM [5] = experiment: 50% Minimum inhibitory concentration which is required to reduce cytopathogenicity induced by (F) strain of HSV-1 virus on human E6SM cells.; type: functional; method in brief: as §2
[6] = Selectivity index of HIV-1 and HIV-2 with respect to CEM cells; type: functional, CCRF-CEM
Method in brief: (§3)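 Selectivity index calculated as average CC50 divided by average EC50. Each average comes from two independent experiments, using HIV-1 (IIIB) and HIV-2 (ROD) in CEM or MT-4 cells.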

MT4 [7] = experiment: 50% effective concentration of compound which is required to protect human MT-4 cells against cytopathogenicity of HIV-2.; type: functional, cell-based
E6SM [8] = experiment: 50% Minimum inhibitory concentration which is required to reduce cytopathogenicity induced by (Lyons) strain of HSV-2 virus on human E6SM cells.; type: functional; method in brief: as §2
CCRF-CEM [9] = experiment: Cytotoxic concentration which is required to reduce human CEM cell viability by 50%.; type: functional
Method in brief: (§4)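 Human CEM or Molt-4 cells seeded at 7.5 × 10^5 cells/mL with varying compound concentrations. Incubated 3 days at 37 °C in humidified CO2. Viable cells counted with a Coulter counter. Value is the concentration reducing viable cell number by 50%.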

L1210 = experiment: EC50 is the cytotoxic concentration of compound required to reduce L1210 (murine leukemia cells) cell viability by 50%.; type: functional, cell-based; conditions: Mus musculus; method in brief: as §1
MT4 [10] = experiment: Cytotoxic concentration which is required to reduce human MT-4 cell viability by 50%.; type: functional
FM3A [11] = experiment: EC50 is the cytotoxic concentration of compound required to reduce FM3A (murine mammary carcinoma cells) cell viability by 50%.; type: functional, cell-based; conditions: Mus musculus; method in brief: as §1
E6SM [12] = experiment: 50% Minimum inhibitory concentration which is required to reduce cytopathogenicity induced by (196) strain of HSV-2 virus on human E6SM cells.; type: functional; method in brief: as §2
MT4 [13] = experiment: 50% effective concentration of compound which is required to protect human MT-4 cells against cytopathogenicity of HIV-1.; type: functional, cell-based
FM3A [14] = experiment: EC50 is the cytotoxic concentration of compound required to reduce FM3A/TK- HSV-1TK+ cell viability by 50%.; type: functional, cell-based; conditions: Mus musculus; method in brief: as §1
E6SM [15] = experiment: 50% Minimum inhibitory concentration which is required to reduce cytopathogenicity induced by TK-(B2006) strain of HSV-1 virus on human E6SM cells.; type: functional; method in brief: as §2
CCRF-CEM [16] = experiment: 50% effective concentration of compound which is required to protect human CEM cells against HIV-1 induced giant cell formation.; type: functional, cell-based
Method in brief: (§5)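 CEM cells at 250000–300000 cells/mL infected with HIV-1 (IIIB) or HIV-2 (ROD) at 100 CCID50/mL. Infected cells mixed with serial compound dilutions and incubated 4 days at 37 °C. Syncytium (giant cell) formation then scored. Values averaged over two independent experiments.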

E6SM [17] = experiment: 50% Minimum inhibitory concentration which is required to reduce cytopathogenicity induced by (KOS) strain of HSV-1 virus on human E6SM cells.; type: functional; method in brief: as §2
CCRF-CEM [18] = experiment: 50% effective concentration of compound which is required to protect human CEM cells against HIV-2 induced giant cell formation.; type: functional, cell-based; method in brief: as §5
MOLT-4 = experiment: EC50 is the cytotoxic concentration of compound required to reduce Molt4/C8 (human T-lymphocyte) cell viability by 50%.; type: functional, cell-based; method in brief: as §4
E6SM [19] = experiment: 50% Minimum inhibitory concentration which is required to reduce cytopathogenicity induced by (Mc Intyre) strain of HSV-1 virus on human E6SM cells.; type: functional; method in brief: as §2
CEM-TK(-) [20] = experiment: 50% effective concentration of compound which is required to protect Thymidine kinase deficient human CEM (CEM/TK-) cells against HIV-2.; type: functional, cell-based
[21] = Selectivity index of HIV-1 and HIV-2 with respect to MT-4 cells; type: functional, MT4; method in brief: as §3
HEL [22] = experiment: 50% Minimum inhibitory concentration which is required to reduce cytopathogenicity induced by (Lyons) strain of HSV-2 virus on human embryonic HEL cells.; type: functional; method in brief: as §2
HEL [23] = experiment: 50% Minimum inhibitory concentration which is required to reduce cytopathogenicity induced by TK-(B2006) strain of HSV-1 virus on human embryonic HEL cells.; type: functional; method in brief: as §2
HEL [24] = experiment: 50% Minimum inhibitory concentration which is required to reduce cytopathogenicity induced by (Mc Intyre) strain of HSV-1 virus on human embryonic HEL cells.; type: functional; method in brief: as §2
HEL [25] = experiment: 50% Minimum inhibitory concentration which is required to reduce cytopathogenicity induced by (KOS) strain of HSV-1 virus on human embryonic HEL cells.; type: functional; method in brief: as §2
HEL [26] = experiment: 50% Minimum inhibitory concentration which is required to reduce cytopathogenicity induced by (G) strain of HSV-2 virus on human embryonic HEL cells.; type: functional; method in brief: as §2
HepG2 = experiment: 50% Effective concentration of compound required for inhibiting intracellular viral replicative intermediate DNA in HBV-transfected 2.2.15 cell line.; type: functional, cell-based; conditions: Homo sapiens
Method in brief: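 2.2.15 cells (HBV-transfected, Hep-G2-derived) in DMEM with 4% FBS and 0.5 mM glutamine; drug exposure 9 days, medium changed every 3 days. Total intracellular DNA extracted and Southern-blotted with a 32P-labelled full-length HBV probe. Replicative intermediate DNA in treated cells compared with untreated 2.2.15 cells; Hep-G2 as negative control.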

HeLa = experiment: 50% Minimum inhibitory concentration which is required to reduce cytopathogenicity induced by Vesicular Stomatitis virus (VSV) in Hela cells.; type: functional; conditions: Homo sapiens; method in brief: as §2
HEL [27] = experiment: 50% Minimum inhibitory concentration which is required to reduce cytopathogenicity induced by (OKA) strain of Varicella Zoster virus on human embryonic HEL cells.; type: functional

| Structure (SMILES) | EC50 (FM3A [1]) | MIC (E6SM [2]) | MCC [3] | CC50 (CEM-TK(-) [4]) | MIC (E6SM [5]) | Selectivity index [6] | EC50 (MT4 [7]) | MIC (E6SM [8]) | CC50 (CCRF-CEM [9]) | EC50 (L1210) | CC50 (MT4 [10]) | MIC (E6SM [12]) | EC50 (MT4 [13]) | MIC (E6SM [15]) | EC50 (CCRF-CEM [16]) | MIC (E6SM [17]) | EC50 (CCRF-CEM [18]) | MIC (E6SM [19]) | EC50 (CEM-TK(-) [20]) | Selectivity index [21] | further results |
| --- | --- | --- | --- | --- | --- | --- | --- | --- | --- | --- | --- | --- | --- | --- | --- | --- | --- | --- | --- | --- | --- |
| Cc1cn(C2C/C(=[N+](/[O-])O)C(CO)O2)c(=O)[nH]c1=O (stereo not given) | > 200 µg/mL | > 200 µg/mL | > 200 µg/mL | > 200 µg/mL | 9 µg/mL (≈ 33.2 µM) | 25 | 1.2 µg/mL (≈ 4.42 µM) | > 200 µg/mL | 247 µg/mL (≈ 911 µM) | 25 µg/mL (≈ 92.2 µM) | 91 µg/mL (≈ 336 µM) | > 200 µg/mL | 0.86 µg/mL (≈ 3.17 µM) | > 200 µg/mL | 13 µg/mL (≈ 47.9 µM) | 35 µg/mL (≈ 129 µM) | 10 µg/mL (≈ 36.9 µM) | 35 µg/mL (≈ 129 µM) | > 100 µg/mL | 102 | EC50 (FM3A [11]): > 200 µg/mL; EC50 (FM3A [14]): > 200 µg/mL; EC50 (MOLT-4): 17 µg/mL (≈ 62.7 µM) |
| Nc1nc2c(ncn2COC(CO)CO)c(=O)[nH]1 [GANCICLOVIR] | – | 0.002 µg/mL (≈ 0.00784 µM) | > 100 µg/mL | – | 0.002 µg/mL (≈ 0.00784 µM) | – | – | 0.002 µg/mL (≈ 0.00784 µM) | – | – | – | 0.006 µg/mL (≈ 0.0235 µM) | – | 5 µg/mL (≈ 19.6 µM) | – | 0.001 µg/mL (≈ 0.00392 µM) | – | 0.003 µg/mL (≈ 0.0118 µM) | – | – | – |
| Cc1cn([C@H]2C[C@H](N=[N+]=[N-])[C@@H](CO)O2)c(=O)[nH]c1=O [ZIDOVUDINE] | – | – | – | > 200 µg/mL | – | >100000 | 0.0007 µg/mL (≈ 0.00262 µM) | – | > 100 µg/mL | – | 1.5 µg/mL (≈ 5.61 µM) | – | 0.0005 µg/mL (≈ 0.00187 µM) | – | 0.0007 µg/mL (≈ 0.00262 µM) | – | 0.0009 µg/mL (≈ 0.00337 µM) | – | > 25 µg/mL | 3000 | – |
| O=c1[nH]c(=O)n([C@H]2C[C@H](O)[C@@H](CO)O2)cc1/C=C/Br [BRIVUDINE] | – | 90 µg/mL (≈ 270 µM) | > 300 µg/mL | – | 0.02 µg/mL (≈ 0.06 µM) | – | – | > 400 µg/mL | – | – | – | > 400 µg/mL | – | 10 µg/mL (≈ 30 µM) | – | 0.007 µg/mL (≈ 0.021 µM) | – | 90 µg/mL (≈ 270 µM) | – | – | MIC (HEL [22]): 5 µg/mL (≈ 15 µM); MIC (HEL [23]): 50 µg/mL (≈ 150 µM); MIC (HEL [24]): 0.003 µg/mL (≈ 0.00901 µM); MIC (HEL [25]): 0.005 µg/mL (≈ 0.015 µM); MIC (HEL [26]): 30 µg/mL (≈ 90.1 µM) |
| Cc1cn(C2C/C(=N\O)C(CO)O2)c(=O)[nH]c1=O (stereo not given) | > 200 µg/mL | 0.7 µg/mL (≈ 2.74 µM) | > 400 µg/mL | > 100 µg/mL | 0.5 µg/mL (≈ 1.96 µM) | 28 | 0.03 µg/mL (≈ 0.118 µM) | 1.4 µg/mL (≈ 5.49 µM) | 9.9 µg/mL (≈ 38.8 µM) | 1.1 µg/mL (≈ 4.31 µM) | 1.6 µg/mL (≈ 6.27 µM) | 11 µg/mL (≈ 43.1 µM) | 0.025 µg/mL (≈ 0.098 µM) | > 200 µg/mL | 0.4 µg/mL (≈ 1.57 µM) | 0.4 µg/mL (≈ 1.57 µM) | 0.35 µg/mL (≈ 1.37 µM) | 1.3 µg/mL (≈ 5.09 µM) | 20 µg/mL (≈ 78.4 µM) | 88 | MIC (HEL [22]): 0.31 µg/mL (≈ 1.21 µM); EC50 (HepG2): 0.25 µg/mL (≈ 0.98 µM); MIC (HEL [23]): > 50 µg/mL; MIC (HeLa): 135 µg/mL (≈ 529 µM); MIC (HEL [24]): 0.85 µg/mL (≈ 3.33 µM); MIC (HEL [25]): 1.4 µg/mL (≈ 5.49 µM); MIC (HEL [26]): 0.5 µg/mL (≈ 1.96 µM); EC50 (FM3A [11]): > 200 µg/mL; EC50 (FM3A [14]): > 200 µg/mL; EC50 (MOLT-4): 1.2 µg/mL (≈ 4.7 µM); MIC (HEL [27]): 20 µg/mL (≈ 78.4 µM) |
